One compound from ChEMBL document CHEMBL4265954, “Discovery of potent liver-selective stearoyl-CoA desaturase-1 (SCD1) inhibitors, thiazole-4-acetic acid derivatives, for the treatment of diabetes, hepatic steatosis, and obesity” (Eur J Med Chem, 2018) can be followed below.

For one data set, the target named is T1, Stearoyl-CoA desaturase (Homo sapiens, UniProt O00767).
T1 sequence (O00767 whole entry): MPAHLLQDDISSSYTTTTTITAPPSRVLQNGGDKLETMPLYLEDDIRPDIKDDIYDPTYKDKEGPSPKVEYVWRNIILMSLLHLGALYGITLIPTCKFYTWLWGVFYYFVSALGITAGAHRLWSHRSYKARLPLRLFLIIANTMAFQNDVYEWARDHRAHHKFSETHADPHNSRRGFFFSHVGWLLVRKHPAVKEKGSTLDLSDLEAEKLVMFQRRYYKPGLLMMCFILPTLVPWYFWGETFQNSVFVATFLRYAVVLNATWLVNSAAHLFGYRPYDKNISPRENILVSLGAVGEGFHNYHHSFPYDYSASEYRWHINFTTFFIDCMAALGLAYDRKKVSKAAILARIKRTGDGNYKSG
Description: Inhibition of recombinant human SCD1 expressed in baculovirus expression system assessed as reduction in [3H]H2O production using stearoyl [9,10-3H]CoA as substrate in presence of NADH incubated for 30 mins by scintillation counting method. In short, it runs like this: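 Desaturation of [9,10-3H]stearoyl-CoA measured as released [3H]H2O. Water was separated from charcoal-adsorbed substrate by filtration and counted by scintillation. Remaining activity = (compound − background)/(control − background). DMSO wells served as control and pre-stopped wells as background. IC50 was interpolated from the two points bracketing 50%.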

Data set [1] is described as follows: Solubility of the compound in PBS at pH 7.2. Type of data set: physicochemical.
Data set [2] can be described thus: Apparent permeability of the compound in human Caco2 cells. Type of data set: ADME, cell-based. The settings on record: Caco-2. In general terms: Caco-2 cells form a polarised layer with tight junctions and transporters.
For data set [3], the system named is Mus musculus. Briefly: Ex vivo inhibition of SCD1 in C57BL/6J mouse eyelid assessed as residual activity at 1 mg/kg, po treated for 6 hrs followed by incubation with [14C]stearoyl-CoA substrate for 30 mins by TLC assay relative to control. Type of data set: organism-based. An outline of the steps: (§1)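 Male 6-week-old C57BL/6J mice dosed orally as a suspension in 0.5% methylcellulose. Liver or eyelid was taken 6 or 24 h later and homogenized in 100 mM Tris-HCl pH 7.4 with 0.25 M sucrose. S9 was obtained at 10,000 × g, 4 °C. S9 was incubated with [14C]stearoyl-CoA, NADH, MgCl2 and cytochrome b5 at room temperature, 10 min for liver and 30 min for eyelid. Lipids were saponified and run on AgNO3 TLC to quantify stearate and oleate. Result is % of vehicle control.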

For data set [4], the system named is Mus musculus. Description: Ex vivo inhibition of SCD1 in C57BL/6J mouse eyelid assessed as residual activity at 100 mg/kg, po treated for 24 hrs followed by incubation with [14C]stearoyl-CoA substrate for 30 mins by TLC assay relative to control. Type of data set: organism-based. An outline of the steps: as §1
The next data set deals with hERG (KCNH2) (Homo sapiens, UniProt Q12809). Description: Inhibition of human ERG at 10 uM relative to control.
The next data set addresses Cytochrome P450 2C9 (Homo sapiens, UniProt P11712). Briefly: Inhibition of CYP2C9 (unknown origin). Type of data set: ADME.
The target of another data set is Cytochrome P450 2D6 (Homo sapiens, UniProt P10635). Briefly: Inhibition of CYP2D6 (unknown origin). Type of data set: ADME.
The nature of data set [5]: Tmax in Sprague-Dawley rat at 10 mg/kg, po. To be noted: in vivo. Type of data set: ADME, organism-based. An outline of the steps:
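Two male Sprague-Dawley rats per route, 10 mg/kg po and 1 mg/kg iv. Cmax, tmax, terminal-phase half-life and AUC0-inf were taken from plasma concentration–time curves. Bioavailability was derived from the po and iv data.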

Data set [6] is described as follows: AUC (0 to infinity) in Sprague-Dawley rat at 10 mg/kg, po. The settings on record: in vivo. Type of data set: ADME, organism-based. Set-up: dose 10 mg/kg, route oral, time infinity.
A short description of data set [7]: Cmax in C57BL/6J mouse at 10 mg/kg, po. Type of data set: ADME, organism-based. On the set-up: dose 10 mg/kg, route oral. To be noted: in vivo. In short, it runs like this:
(§2)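 Two male C57BL/6J mice per route, 10 mg/kg po and 1 mg/kg iv. Plasma concentration–time profiles gave Cmax, tmax, terminal half-life and AUC0-inf. Bioavailability was derived from the po and iv data.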

The nature of data set [8]: Tmax in C57BL/6J mouse at 10 mg/kg, po. Type of data set: ADME, organism-based. The settings on record: in vivo. An outline of the steps:
as §2

Data set [9] is described as follows: Oral bioavailability in C57BL/6J mouse at 10 mg/kg. Type of data set: ADME, organism-based. The settings on record: in vivo. In short, it runs like this: as §2
Data set [10] in a line: Metabolic stability in rat liver S9 fraction after 1 hr. Type of data set: ADME, subcellular. The settings on record: read-out: Stability.
The subject of data set [11] is Mus musculus. Description: Antidiabetic activity in high fat diet fed C57BL/6J mouse assessed as reduction in plasma glucose AUC (0 to 120 mins) administered orally as diet mixture for 43 days and measured on day 22 of administration after overnight fasting by OGTT method. Type of data set: functional, organism-based. An outline of the steps: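 Male? not stated. C57BL/6J mice fed high fat diet for one month, then given compound as HFD admixture (0.0040% or 0.0133%) for ~3 or 10 mg/kg/day over 43 days (10–16 weeks of age); controls on normal chow or HFD. Day 22: overnight fast, glucose load 1 g/kg; plasma glucose at 0, 0.5, 1, 2 h, AUC calculated; n=5–8, mean ± SD, Dunnett's test.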

Data set [12] concerns Rattus norvegicus. Briefly: Ex vivo inhibition of SCD1 in high sucrose diet Sprague-Dawley rat liver treated orally for 6 hrs followed by incubation with [14C]stearoyl-CoA substrate for 10 mins by TLC assay. Type of data set: functional, organism-based. An outline of the steps: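 Sprague-Dawley rats on a high sucrose diet, given oral 1 or 10 mg/kg. Liver, epididymal adipose and eyelid were taken 6 h later and homogenized. S9 SCD activity was measured by [14C]stearoyl-CoA conversion to oleate and quantified by AgNO3 TLC imaging. Result is % remaining activity versus control, mean ± SD, n=3.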

The nature of data set [13]: Drug uptake in high sucrose diet Sprague-Dawley rat liver at 10 mg/kg, po treated after 6 hrs. Type of data set: ADME, organism-based. The settings on record: read-out: Drug uptake. In short, it runs like this: (§3)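 Sprague-Dawley rats on a high sucrose diet, given a single oral 10 mg/kg dose. Plasma, liver and eyelid drug concentrations were measured 6 h later, n=3. Liver/eyelid ratio was taken from the tissue concentrations.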

Data set [14] can be described thus: Drug uptake in high sucrose diet Sprague-Dawley rat eyelid at 10 mg/kg, po treated after 6 hrs. To be noted: read-out: Drug uptake. Type of data set: ADME, organism-based. In short, it runs like this: as §3
Data set [15] in a line: Ratio of drug uptake in high sucrose diet Sprague-Dawley rat liver to eyelid at 10 mg/kg, po treated after 6 hrs. Type of data set: ADME, organism-based. The settings on record: in vivo. An outline of the steps: as §3
Data set [16] relates to Rattus norvegicus. Description: Anti-hepatic steatosis activity in high sucrose very low fat diet fed Sprague-Dawley rat assessed as reduction in triglyceride level in liver administered orally once daily for 8 days and measured on day 8 post last dose. Type of data set: functional, organism-based. In short, it runs like this:
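SD rats kept on a high sucrose very low fat diet, dosed orally at 1 or 10 mg/kg once daily for 8 days. On day 8, liver slices were homogenized in methanol and extracted with methanol/chloroform. The supernatant was dried under N2 and redissolved in 2-propanol. Triglyceride was read on an automatic analyzer and expressed as mg/g tissue.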

Data set [17] has as its system Rattus norvegicus. Briefly: Toxicity in Sprague-Dawley rat at 100 mg/kg, po once daily for 2 weeks. Type of data set: organism-based. To be noted: in vivo, 336 h. An outline of the steps:
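Male Sprague Dawley rats, 6 weeks old (5 per group), were dosed orally once daily for 2 weeks at 100 or 1000 mg/kg as a suspension in 0.5% methylcellulose; controls received vehicle. Readouts: clinical observations, body weight, food consumption, ophthalmoscopy in week 2, and terminal necropsy, hematology, clinical chemistry, organ weights and histopathology. Plasma levels were measured 24 h post-dose on days 1, 5 and 10.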

pIC50: −log10 of the molar value. ≈ marks a conversion by molar mass, not a printed value.

Sequence of Cytochrome P450 2C9 (P11712 whole entry): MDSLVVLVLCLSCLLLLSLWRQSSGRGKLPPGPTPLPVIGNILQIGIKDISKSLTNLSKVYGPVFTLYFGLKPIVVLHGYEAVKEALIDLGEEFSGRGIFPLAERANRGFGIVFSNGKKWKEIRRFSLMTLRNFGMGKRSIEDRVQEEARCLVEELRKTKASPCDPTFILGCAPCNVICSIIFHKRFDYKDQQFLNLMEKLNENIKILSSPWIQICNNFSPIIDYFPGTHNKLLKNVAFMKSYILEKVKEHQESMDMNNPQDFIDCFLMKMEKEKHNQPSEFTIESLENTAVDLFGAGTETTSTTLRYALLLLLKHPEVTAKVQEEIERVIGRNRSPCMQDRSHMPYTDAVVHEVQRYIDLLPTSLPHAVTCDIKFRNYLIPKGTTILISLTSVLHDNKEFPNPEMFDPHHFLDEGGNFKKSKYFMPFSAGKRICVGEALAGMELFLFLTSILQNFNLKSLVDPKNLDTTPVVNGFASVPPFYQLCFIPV
Sequence of hERG (KCNH2) (Q12809 whole entry): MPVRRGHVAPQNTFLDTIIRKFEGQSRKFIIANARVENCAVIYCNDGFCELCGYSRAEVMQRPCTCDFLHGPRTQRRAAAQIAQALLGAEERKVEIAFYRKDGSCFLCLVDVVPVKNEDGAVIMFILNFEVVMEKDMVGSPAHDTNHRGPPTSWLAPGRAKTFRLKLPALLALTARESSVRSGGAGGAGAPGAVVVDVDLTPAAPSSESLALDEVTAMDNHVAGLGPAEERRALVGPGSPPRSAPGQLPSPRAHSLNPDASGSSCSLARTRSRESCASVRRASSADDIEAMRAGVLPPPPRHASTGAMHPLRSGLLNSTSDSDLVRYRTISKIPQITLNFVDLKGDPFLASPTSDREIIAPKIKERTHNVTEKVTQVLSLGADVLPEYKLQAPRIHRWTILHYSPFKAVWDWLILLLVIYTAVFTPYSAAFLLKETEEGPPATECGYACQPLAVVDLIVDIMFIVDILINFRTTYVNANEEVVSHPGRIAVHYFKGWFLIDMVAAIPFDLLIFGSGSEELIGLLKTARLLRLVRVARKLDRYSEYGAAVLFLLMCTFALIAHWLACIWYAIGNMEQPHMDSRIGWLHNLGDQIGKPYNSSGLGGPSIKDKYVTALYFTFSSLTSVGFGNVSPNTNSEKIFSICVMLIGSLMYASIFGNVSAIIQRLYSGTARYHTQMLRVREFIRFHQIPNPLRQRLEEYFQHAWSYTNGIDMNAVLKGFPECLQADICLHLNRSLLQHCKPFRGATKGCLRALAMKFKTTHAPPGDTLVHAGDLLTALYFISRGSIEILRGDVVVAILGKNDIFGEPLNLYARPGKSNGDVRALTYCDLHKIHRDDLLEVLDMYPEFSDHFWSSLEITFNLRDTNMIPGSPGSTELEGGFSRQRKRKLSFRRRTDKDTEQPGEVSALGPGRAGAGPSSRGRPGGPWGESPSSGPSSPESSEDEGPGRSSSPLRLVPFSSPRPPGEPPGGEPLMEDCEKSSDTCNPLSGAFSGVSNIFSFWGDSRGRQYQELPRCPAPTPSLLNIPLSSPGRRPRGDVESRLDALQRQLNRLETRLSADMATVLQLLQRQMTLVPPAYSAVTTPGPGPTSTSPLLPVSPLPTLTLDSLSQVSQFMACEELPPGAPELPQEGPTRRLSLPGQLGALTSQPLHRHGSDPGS
Sequence of Cytochrome P450 2D6 (P10635 whole entry): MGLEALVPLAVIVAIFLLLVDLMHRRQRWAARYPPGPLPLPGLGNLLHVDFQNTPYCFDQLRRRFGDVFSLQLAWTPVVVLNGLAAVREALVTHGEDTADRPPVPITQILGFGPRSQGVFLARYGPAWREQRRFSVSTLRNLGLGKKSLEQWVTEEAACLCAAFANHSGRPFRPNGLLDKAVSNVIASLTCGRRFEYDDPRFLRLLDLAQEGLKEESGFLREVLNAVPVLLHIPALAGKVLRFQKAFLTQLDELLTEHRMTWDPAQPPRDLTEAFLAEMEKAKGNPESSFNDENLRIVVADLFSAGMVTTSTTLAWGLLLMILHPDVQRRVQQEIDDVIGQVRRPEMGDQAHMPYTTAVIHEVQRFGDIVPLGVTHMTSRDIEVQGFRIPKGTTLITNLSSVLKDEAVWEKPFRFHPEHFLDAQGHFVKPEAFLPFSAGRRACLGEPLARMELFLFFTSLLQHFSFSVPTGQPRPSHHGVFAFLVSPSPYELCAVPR

As usually defined, the pIC50 is the negative decadic logarithm of the IC50, by convention in mol/L. One may read the solubility as the dissolved amount per volume that the medium holds. Low values mean a poorly soluble substance, high ones a readily soluble substance. Broadly, the Papp is the rate of passage across a membrane or cell layer, normalised by area and donor concentration. A word on the inhibition: it is how much of the control response was suppressed. As a reminder, the Tmax is the time at which the peak concentration occurs. A word on the AUC(0-inf): it is the area under the concentration-time curve extrapolated to infinity. The low end stands for low exposure, the high end for high exposure. The Cmax is the peak of the concentration-time curve. For orientation: bioavailability means dose-corrected exposure relative to a reference, in per cent. The low end stands for little systemic uptake, the high end for much systemic uptake. Take `CCCCc1ccccc1NCc1ccc(C(=O)Nc2nc(CC(=O)O)cs2)s1`: the pIC50 at Stearoyl-CoA desaturase is 8.06; against Cytochrome P450 2C9, under 4.30; against Cytochrome P450 2D6, under 4.30. Further, the solubility in data set [1] came to 82 µM (≈ 35.2 µg/mL). For the same compound, the Papp in [2] was determined as 43.6 ×10⁻⁶ cm/s. For the same compound, the Activity in the data set with Mus musculus [3] was 97%; in the data set on Mus musculus [4] it was 57%; in the data set on Mus musculus [11], “Dose-dependent effect”; in the data set on Rattus norvegicus [16] it was “Dose-dependent effect”; in the data set with Rattus norvegicus [17] it was “Non-Toxic”. On hERG (KCNH2), this compound came in with an inhibition at 10 µM of 14.7%. In addition, the Tmax in data set [5] is 30 min; in data set [8], 60 min. Also, in [6], the AUC(0-inf) is 16.5 µM·h. Further, in [7], the peak level (Cmax) was 1700 nM. Besides, in data set [9], the bioavailability is 28%. The remaining at 1 h in [10] is 87%. In the data set on Rattus norvegicus [12], the inhibition result was “Dose-dependent effect”. In addition, the concentration at 6 h in [13] was found to be 1000 nM; in data set [14], 160 nM. Further, the Ratio in [15] stood at 6.3.
